Drawing on ChEMBL document CHEMBL2346541, “Synthesis and evaluation of quinazoline derivatives as phosphodiesterase 7 inhibitors” (Bioorg Med Chem, 2013), this text covers IC50 for 29 compounds.

In this assay the target is Phosphodiesterase 7 (Homo sapiens, UniProt Q13946+Q9NP56). The assay is described as follows: Inhibition of PDE7 catalytic domain (unknown origin) using [3H]-cAMP as substrate after 1 hr by scintillation proximity assay. The format is protein assay. The method, boiled down: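 Test compounds were dissolved in DMSO (10 mM stock) and run as a dilution series. It was stirred 1 h at room temperature, stopped with PDE SPA beads, settled 20 min and counted. Assays were run in triplicate, and IC50 was calculated.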
In general terms: SPA uses beads or plates that emit light when radiolabelled molecules are held near them.

By IC50 is commonly meant the concentration that gives 50% inhibition. A higher IC50 goes with a need for much substance. `Cc1nc(SCc2ccc(-c3ccccc3-c3nn[nH]n3)cc2)c2ccccc2n1` returned an IC50 of 11 µM.
As for `CC(C)c1nc(SCc2ccc(-c3ccccc3C(=O)O)cc2)c2ccccc2n1`, the IC50 worked out at 44 µM.
The compound `CC(C)c1nc(SCc2ccc(-c3cccc(C(=O)O)c3)cc2)c2ccccc2n1` gave an IC50 of 0.85 µM. Compared with the last compound, the IC50 is about 52-fold lower.
In the case of `CC(C)c1nc(SCc2ccc(-c3ccc(C(=O)O)cc3)cc2)c2ccccc2n1` it was 0.93 µM.
`Clc1ccc(-c2nc(SCc3ccc(-c4ccccc4-c4nnn[nH]4)cc3)c3ccccc3n2)cc1` returned an IC50 of 12 µM.
`Brc1cc(Br)c2c(SCc3ccc(-c4cccc(-c5nnn[nH]5)c4)cc3)nc(CCc3ccccc3)nc2c1` displayed an IC50 of over 100 µM.
In turn, `COc1cc2c(SCc3ccc(-c4ccccc4-c4nnn[nH]4)cc3)nc(CCc3ccccc3)nc2c(OC)c1OC` returned an IC50 of 3.6 µM.
As for `N#Cc1ccccc1-c1ccc(CSc2ncnc3ccccc23)cc1`, the IC50 is over 100 µM.
The compound `Cc1nc(SCc2ccc(-c3ccccc3C#N)cc2)c2ccccc2n1` had an IC50 of over 100 µM.
`N#Cc1ccccc1-c1ccc(CSc2nc(C(Cl)(Cl)Cl)nc3ccccc23)cc1` gave an IC50 of over 100 µM.
In the case of `CC(C)c1nc(SCc2ccc(-c3ccccc3C#N)cc2)c2ccccc2n1`, the IC50 was over 100 µM.
Consider `N#Cc1ccccc1-c1ccc(CSc2nc(SCc3ccccc3)nc3ccccc23)cc1`, for which the IC50 result is recorded as “ND(Insoluble)”.
In turn, `N#Cc1ccccc1-c1ccc(CSc2nc(SCc3ccc(F)cc3)nc3ccccc23)cc1` yielded an IC50 of over 100 µM.
Under `N#Cc1ccccc1-c1ccc(CSc2nc(SCc3ccc([N+](=O)[O-])cc3)nc3ccccc23)cc1` stands over 100 µM; under `COC(=O)c1ccccc1-c1ccc(CSc2nc(C(C)C)nc3ccccc23)cc1`, over 100 µM.
Consider `COC(=O)c1cccc(-c2ccc(CSc3nc(C(C)C)nc4ccccc34)cc2)c1`, for which the 50% inhibitory concentration (IC50) is over 100 µM.
In the case of `COC(=O)c1ccc(-c2ccc(CSc3nc(C(C)C)nc4ccccc34)cc2)cc1` it was 33 µM.
For the compound `c1ccc(CSc2nc(SCc3ccc(-c4ccccc4-c4nnn[nH]4)cc3)c3ccccc3n2)cc1`, the IC50 turned out to be 7.1 µM. This IC50 lies about 4.6-fold lower than the previous one.
`Fc1ccc(CSc2nc(SCc3ccc(-c4ccccc4-c4nnn[nH]4)cc3)c3ccccc3n2)cc1` showed an IC50 of 6.8 µM.
In turn, `O=[N+]([O-])c1ccc(CSc2nc(SCc3ccc(-c4ccccc4-c4nnn[nH]4)cc3)c3ccccc3n2)cc1` registered an IC50 of 4.9 µM.
For the compound `COc1cccc(CSc2nc(SCc3ccc(-c4ccccc4-c4nnn[nH]4)cc3)c3ccccc3n2)c1`, the IC50 stood at 3.3 µM.
In the case of `c1ccc(-c2nnn[nH]2)c(-c2ccc(CSc3nc(SCc4ccc(-c5ccccc5-c5nnn[nH]5)cc4)c4ccccc4n3)cc2)c1` it was “ND(Insoluble)”.
Under `c1cc(-c2ccc(CSc3ncnc4ccccc34)cc2)cc(-c2nnn[nH]2)c1` stands 8.2 µM; under `c1ccc2c(SCc3ccc(-c4ccc(-c5nnn[nH]5)cc4)cc3)ncnc2c1`, 7.2 µM; under `Cc1nc(SCc2ccc(-c3cccc(-c4nnn[nH]4)c3)cc2)c2ccccc2n1`, 2.5 µM.
In the case of `Cc1nc(SCc2ccc(-c3ccc(-c4nnn[nH]4)cc3)cc2)c2ccccc2n1` it was 8 µM; in that of `ClC(Cl)(Cl)c1nc(SCc2ccc(-c3ccccc3-c3nnn[nH]3)cc2)c2ccccc2n1`, 2.6 µM; in that of `CC(C)c1nc(SCc2ccc(-c3cccc(-c4nnn[nH]4)c3)cc2)c2ccccc2n1`, 0.89 µM.
Compound `CC(C)c1nc(SCc2ccc(-c3ccccc3-c3nn[nH]n3)cc2)c2ccccc2n1` yielded an IC50 of 0.77 µM.
